{"data": "Results collected from several papers", "FGFR2": "Fibroblast growth factor receptor 2 (FGFR2, Homo sapiens, UniProt P21802)", "FGFR2 N549H": "Fibroblast growth factor receptor 2 (FGFR2, Homo sapiens, UniProt P21802, N549H)", "note": "Compare with care: the assays were run in different laboratories."}
{"Compound": "CNC(=O)c1cc(Oc2ccc(NC(=O)Nc3ccc(Cl)c(C(F)(F)F)c3)cc2)ccn1", "target": "FGFR2", "observed": "enzyme activity", "mode": "inhibitor", "concentration": "0.3 µM", "quantity": "inhibition", "result": "66%"}
{"Compound": "Cc1ccc(C(=O)Nc2ccc(CN3CCN(C)CC3)c(C(F)(F)F)c2)cc1C#Cc1cnc2cccnn12", "target": "FGFR2", "observed": "cell-free assay", "concentration": "23.5 nM", "quantity": "remaining signal", "result": "32%"}
{"Compound": "COc1cc2c(Nc3ccc(Br)cc3F)ncnc2cc1OCC1CCN(C)CC1", "target": "FGFR2", "observed": "cell-free assay", "concentration": "0.5 µM", "quantity": "remaining signal", "result": "38.4%"}
{"Compound": "O=C(Nc1cnn(-c2csc(C(=O)NC3COC3)c2)c1)Nc1ccccc1Cl", "target": "FGFR2", "observed": "enzyme activity", "mode": "inhibitor", "concentration": "5 µM", "quantity": "remaining activity", "result": "95.6%"}
{"Compound": "COc1ccc(COc2ccc(Cc3cnc(N)nc3N)cc2OC)cc1", "target": "FGFR2", "observed": "cell-free assay", "concentration": "0.5 µM", "quantity": "remaining signal", "result": "102%"}
{"Compound": "O=c1nc(-c2ccccn2)sc2ccccc12", "target": "FGFR2", "observed": "cell-free assay", "technique": "competition with immobilised ligand", "concentration": "1 µM", "quantity": "remaining binding", "result": "100%"}
{"Compound": "CC/C(=N\\NC(=O)NCc1cccc(O)c1)c1ccc(O)c(C)c1O", "target": "Fibroblast growth factor receptor 2 (FGFR2, Homo sapiens, UniProt P21802, V564I)", "observed": "enzyme activity", "mode": "inhibitor", "concentration": "0.1 µM", "quantity": "inhibition", "result": "-2.7%"}
{"Compound": "CN([C@@H]1CCc2c(CC(=O)O)c3ccccc3n2C1)S(=O)(=O)c1ccc(F)cc1", "target": "FGFR2", "observed": "cell-free assay", "technique": "competition with immobilised ligand", "concentration": "1 µM", "quantity": "remaining binding", "result": "80%"}
{"Compound": "CS(=O)(=O)CCNCc1ccc(-c2ccc3ncnc(Nc4ccc(OCc5cccc(F)c5)c(Cl)c4)c3c2)o1", "target": "FGFR2", "observed": "cell-free assay", "concentration": "0.5 µM", "quantity": "remaining signal", "result": "96.4%"}
{"Compound": "CNCc1ccccc1-c1csc([C@H](C)Nc2nc(C)nc3cc(OC)c(OC)cc23)c1", "target": "FGFR2", "observed": "cell-free assay", "technique": "competition with immobilised ligand", "concentration": "1 µM", "quantity": "remaining binding", "result": "94%"}
{"Compound": "Cc1ccc(Nc2nccc(N(C)c3ccc4c(C)n(C)nc4c3)n2)cc1S(N)(=O)=O", "target": "FGFR2", "observed": "enzyme activity", "mode": "inhibitor", "concentration": "10 µM", "quantity": "inhibition", "result": "99%"}
{"Compound": "O=C(NCCCC1CCCCC1)c1ccc(CNC(=O)c2cnn(-c3ccccc3)c2C(F)(F)F)cc1", "target": "FGFR2", "observed": "cell-free assay", "technique": "competition with immobilised ligand", "concentration": "0.1 µM", "quantity": "remaining binding", "result": "100%"}
{"Compound": "CNc1cccc2cc(C(=O)Nc3ccc(C(=O)O)cc3)c(=O)[nH]c12", "target": "FGFR2", "observed": "enzyme activity", "mode": "inhibitor", "concentration": "10 µM", "quantity": "inhibition", "result": "-1%"}
{"Compound": "CCc1ccccc1C(=O)Nc1n[nH]c2c(C)c(F)c(C3C(C#N)=C(C)N(C)C(C)=C3C#N)cc12", "target": "FGFR2", "observed": "cell-free assay", "technique": "competition with immobilised ligand", "concentration": "1 µM", "quantity": "remaining binding", "result": "83%"}
{"Compound": "CN(C)C1CCN(CC#Cc2nn(C3CCCC3)c3nc(NCc4ccccc4)ncc23)C1 (centres unmarked)", "target": "FGFR2", "observed": "enzyme activity", "mode": "inhibitor", "technique": "FRET", "concentration": "0.1 µM", "quantity": "inhibition", "result": "0%"}
{"Compound": "CC(C)(C)c1nc(-c2cccc(NS(=O)(=O)c3c(F)cccc3F)c2F)c(-c2ccnc(N)n2)s1", "target": "FGFR2", "observed": "enzyme activity", "mode": "inhibitor", "technique": "radiometric", "concentration": "1 µM", "quantity": "remaining activity", "result": "92%"}
{"Compound": "CN(c1ccnc(CNc2nc(Nc3ccc4c(c3)CC(=O)N4)ncc2C(F)(F)F)n1)S(C)(=O)=O", "target": "FGFR2", "observed": "cell-free assay", "technique": "competition with immobilised ligand", "concentration": "1 µM", "quantity": "remaining binding", "result": "59%"}
{"Compound": "CCCOc1ccc(OC)c(F)c1C(=O)c1ccc(C(=O)N[C@@H]2CNC[C@H]2NC(=O)c2ccc3[nH]ncc3c2)cc1", "target": "FGFR2 N549H", "observed": "enzyme activity", "mode": "inhibitor", "concentration": "10 µM", "quantity": "remaining activity", "result": "69%"}
{"Compound": "Cc1cnc(NC2CCOCC2)nc1-n1cnc(C(=O)NC(CN)c2cc(F)cc(Cl)c2)c1 (centres unmarked)", "target": "FGFR2", "observed": "enzyme activity", "mode": "inhibitor", "technique": "radiometric", "concentration": "1 µM", "quantity": "remaining activity", "result": "100%"}
{"Compound": "CN(C)CC#Cc1ccc(OCCCc2sc(N3CCc4cccc(C(=O)Nc5nc6ccccc6s5)c4C3)nc2C(=O)O)c(F)c1", "target": "FGFR2", "observed": "cell-free assay", "technique": "competition with immobilised ligand", "concentration": "1 µM", "quantity": "remaining binding", "result": "98%"}
{"Compound": "Cc1ccc(NC(=O)c2ccc(C)c(C(F)(F)F)c2)cc1C#Cc1nn(C2CCC(O)CC2)c2ncnc(N)c12 (centres unmarked)", "target": "FGFR2", "observed": "cell-free assay", "concentration": "10 µM", "quantity": "remaining signal", "result": "0%"}
{"Compound": "CCN(CC)CCNC(=O)c1c(C)[nH]c(/C=C2\\C(=O)Nc3ccc(F)cc32)c1C", "target": "FGFR2", "observed": "enzyme activity", "mode": "inhibitor", "concentration": "0.3 µM", "quantity": "inhibition", "result": "36%"}
{"Compound": "Cc1ccc(C(=O)NCc2ccsc2)cc1C#Cc1cn(C(C)C)c2ncnc(N)c12", "target": "FGFR2", "observed": "enzyme activity", "mode": "inhibitor", "concentration": "1 µM", "quantity": "activity vs control", "result": "55%"}
{"Compound": "Cc1cc(NC(=O)c2cccc3cc(-c4cccc5[nH]nc(N)c45)ccc23)ccc1F", "target": "FGFR2 N549H", "observed": "enzyme activity", "mode": "inhibitor", "concentration": "0.1 µM", "quantity": "activity vs control", "result": "33%"}
{"Compound": "Nc1nc(Nc2ccc(S(N)(=O)=O)cc2)nn1C(=O)c1c(F)cccc1F", "target": "FGFR2", "observed": "cell-free assay", "concentration": "0.5 µM", "quantity": "remaining signal", "result": "79.7%"}
{"Compound": "CC(C)(O)[C@H]1CC[C@H](Nc2ccc3ncc(-c4cccc(C(F)(F)F)c4)n3n2)CC1", "target": "FGFR2", "observed": "enzyme activity", "mode": "inhibitor", "concentration": "1 µM", "quantity": "remaining activity", "result": "98.3%"}
